# High-throughput results from PubChem BioAssay.
# Rows were chosen to be rich in hits. Some 12% of all compounds tested hit in one or more screens of this group.
# Autophagy mod – alters autophagy in cells; hit rate 0.98% among 190,000; MEF GFP-LC3 puncta imaging; test concentration mostly 10 µM; AID 463193; calls only at 10 µM (by protocol);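 active = percentage of spot-positive cells more than 3 SD above its plate mean, without a fluorescence outlier flag or 80% toxicity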;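 note: spot-positive cell cutoff set from DMSO-treated cells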
# Dynein transport – blocks dynein driven cargo transport along microtubules | 3617.4 mouse cells, GR-EGFP nuclear translocation imaging; test concentration mostly 20 µM; stimulated with dexamethasone, 1 µM; hits give low values | z-score, hits read low | hit rate 0.47% among 220,000;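 active = plate z-score of nuclear minus cytoplasmic receptor signal below a set negative limit, without overly bright fluorescence or cell loss, cut at about -3.5 in these data, passing the limit was not always enough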;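 note: z-score of nuclear minus cytoplasmic ring GR-EGFP intensity difference per well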
#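 Buffer or medium: tet-free, stripped-serum medium; Also added: dexamethasone, 1.0 µM final; Technique: high-content fluorescence imaging after fixation; Times: 48 h induction, 1 h compound, 30 min dex at 37 °C; Read-out: per-cell GR-EGFP intensity, nucleus versus surrounding cytoplasmic ring, well-averaged.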
# CHOP inh – inhibitors of CHOP induction in ER stress response | CHO-K1 CHOP-promoter luciferase, tunicamycin-induced, 15-18 h | inhibition, % at 10 µM | hit rate 3.8% among 220,000;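 active = compounds that reduced the stress-induced luciferase reporter signal by more than about 70% of percent inhibition, limit read from the data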;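 note: 0% = tunicamycin plus vehicle and 100% = wells without tunicamycin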
# MT stabilize HCS – stabilizes microtubules in HeLa cells | AID 2205 | hit rate 0.83% among 200,000 | HeLa tubulin immunostaining HCS, 24 h; share of cells brighter than vehicle mean+2SD | % tubulin-high responders, % at 10 µM;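 active = plate Z-score above 3 for both tubulin-high and condensed-nucleus cell shares, with cell loss under 80%, at 10 µM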;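 note: anti alpha tubulin signal scored within the nucleus-defined area of each cell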
# Lmaj promast – Leishmania major promastigote growth inhibition | inhibition, % at 10 µM | hit rate 9% among 200,000 | AID 1063 | Leishmania major promastigotes, resazurin fluorescence viability; in the data active = inhibition above about 50%;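 note: promastigotes grown with compound for 44 hours at 28 °C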
# bCat nuc transl – beta-catenin nuclear translocation modulation; HeLa beta-catenin nuclear translocation, immunofluorescence imaging; nuclear translocation activity, % at 5 µM; hit rate 0.3% among 190,000;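 active = nuclear translocation activity above 50% at 5 µM, with a well cell count of 50 or more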;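 note: per-cell ratio of nuclear to cytoplasmic median beta-catenin stain intensity; plate controls were DMSO negative control for no effect and GSK-3 inhibitor IX positive control for full effect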
#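 System: Human HeLa cells, endogenous beta-catenin | Compound dosing: 5 µM primary, 0.02–20 µM confirmation | Timing: 24 h compound exposure at 37°C, 5% CO2 | Measured by: Fluorescence imaging of beta-catenin antibody stain plus DAPI | Read-out basis: % activation of per-cell nuclear versus cytoplasmic median beta-catenin signal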
# * = called active by the depositor; i = inactive; nt = not tested or not shown; + = active, no number.
SMILES,Autophagy mod,Dynein transport,CHOP inh,MT stabilize HCS,Lmaj promast,bCat nuc transl
CC(=O)NCC(=O)OCN1C(=O)c2ccccc2C1=O,i,1.5,10,4,5,0
CCCc1[nH][nH]c(=O)c1C(c1ccc(Br)cc1)C(C#N)C#N (stereo unspecified),i,-0.65,9,3,50*,-2
COc1ccccc1C1NC=C([N+](=O)[O-])C=C1[N+](=O)[O-] (stereo unspecified),i,-0.75,-30,4,29,-2
COc1ccc2[nH]c(=O)c(CN(Cc3cccs3)Cc3nnnn3C(C)(C)C)cc2c1,i,-0.01,47,3,99*,-1
Cc1cc(N2CCCCC2)nc(N)n1,i,-0.42,5,4,52*,-3
Cc1ccccc1CSc1nc(-c2ccccc2)cc(=O)[nH]1,i,-0.57,87*,7,-4,0
O=C(C1CC1)N1CCN(C(c2ccccc2)c2ccccc2)CC1,i,-0.55,45,1,12,-2
CCN(CC)CCOc1cccc(C(C)C)c1,i,-0.34,28,2,83*,1
Cc1cc(Br)cc(C)c1NC(=S)NC(=O)CC(C)C,i,-0.51,92*,3,-1,-3
COc1ccc2c(c1)C(=NO)c1cc(OC)ccc1-2,i,0.47,72*,2,-3,7
Cn1cccc1Cc1nnc(SCC(=O)Nc2ccc(Cl)cc2)n1-c1ccc(F)cc1,+,-0.11,61,3,4,-3
CCOC(=O)C(C)Oc1ccc(OCc2ccccc2)cc1 (stereo unspecified),i,-0.23,30,3,-9,-2
CCc1ccccc1NC(=S)NC1CC2CCCC(C1)N2Cc1cccs1 (stereo unspecified),i,nt,-24,1,79*,0
Cc1ccc(CCN2C(=O)c3ccccc3C2C(=O)NCc2cccnc2)cc1 (stereo unspecified),i,1.4,15,1,-4,1
CCOC(=O)c1c(C)[nH]c(C)c1C(=O)Cn1nnc(-c2ccccc2C)n1,i,-0.32,46,2,21,nt
Cc1ccc(CNC(=O)CCC2CCCN(Cc3cccc4ncccc34)C2)o1 (stereo unspecified),i,-0.9,13,3,2,2
COc1ccc2ccccc2c1/C=N/NC(=S)Nc1cc(S(=O)(=O)N2CCOCC2)ccc1N1CCOCC1,i,0.47,31,2,34,-1
CC1(C)CC(=O)C2=C(C1)OC(N)=C(C#N)C21C(=O)N2CCCc3cccc1c32 (stereo unspecified),i,0.62,41,5,-3,-1
COc1ccc(OC)c(/C=C/C(=O)c2ccc(Cl)cc2)c1,i,-1.1,48,3,100*,-1
Cc1[nH]nc2c1C(CCc1ccccc1)C(C#N)=C(N)O2 (stereo unspecified),nt,nt,33,nt,nt,-6
CCCOc1ccc(/C(O)=C2/C(=O)C(=O)N(c3cc(C)on3)C2c2ccc(C(=O)OC)cc2)cc1 (stereo unspecified),i,0.24,-12,1,-10,-1
CCC(CC)NC(=O)CON=C1c2ccccc2-c2ccccc21,i,0.086,72*,3,-7,2
Cc1ccc(C)c(OCC(=O)Nc2nc3ccc([N+](=O)[O-])cc3s2)c1C,i,-0.33,80*,1,-4,0
Cc1ccccc1OCC(O)CN1CCC(C)CC1 (stereo unspecified),i,-0.045,-7,6,72*,1
COCCNC(=S)NNc1cccc(C(=O)O)c1,i,-0.17,-5,2,-3,0
SMILES,Autophagy mod,Dynein transport,CHOP inh,MT stabilize HCS,Lmaj promast,bCat nuc transl
O=C(O)c1cc(N/N=C/C=C/c2ccccc2)ccc1Cl,i,2.4,-8,5,-15,1
FC(F)(F)c1cc(-c2ccco2)nc(NCc2ccccc2)n1,i,-0.66,-57,3,2,1
NC(=O)c1ccsc1NC(=O)c1ccc(S(=O)(=O)N2CCCC2)cc1,i,-1.5,35,2,56*,1
Cc1cc(NC(=O)CSc2nc(-c3cccs3)cc(C(F)(F)F)n2)no1,i,1.4,nt,29,-4,8
OCCNCCNCc1ccc(-c2ccccc2)cc1,i,-1.5,8,7,100*,1
N=c1n(CCN2CCCCC2)c2ccccc2n1CC(O)COc1ccccc1 (stereo unspecified),+,1.8,39,3,101*,-1
Cc1cc(/C=C2/SC(=S)N(c3cccc(C(F)(F)F)c3)C2=O)c(C)n1-c1cccnc1,i,-0.82,nt,3,80*,nt
Cc1ccc2nc(-c3ccccn3)c(NC3CCCC3)n2c1,i,-0.48,42,3,100*,1
CC(C)CC(=O)Nc1ccc2oc(-c3ccncc3)nc2c1,i,-0.063,-4,3,2,-3
S=C(NCCCN1CCOCC1)N1CCN(c2nc(-c3ccccc3)cs2)CC1,i,0.57,17,2,83*,0
NS(=O)(=O)c1ccc(NC(=S)NCCc2ccccc2)cc1,i,0.63,-10,5,7,0
NC(=S)NNC(=O)c1cccc(Cl)c1,nt,0.74,12,nt,nt,-1
COc1cc(/C=C2/SC(=O)N(Cc3ccccc3)C2=O)ccc1OCc1ccncc1,i,-1.2,-5,3,92*,-2
CC1CCCCC1NCC#CCOc1ccc(Cl)cc1 (stereo unspecified),i,0.24,-23,2,83*,-2
Cc1cc(NC(=O)c2cc(-c3ccccc3)on2)n(-c2ccccc2)n1,i,-0.041,76*,3,-9,nt
COc1ccc(CC2(C)OC(c3ccc([N+](=O)[O-])cc3)=NN2C(C)=O)cc1 (stereo unspecified),nt,0.2,-7,nt,nt,0
CC1CCc2c(sc3nc(CSc4ncn[nH]4)[nH]c(=O)c23)C1 (stereo unspecified),i,-0.6,33,4,-9,0
Cc1cccc2sc(NC(=O)C3CCCN(S(=O)(=O)c4cccc5nonc45)C3)nc12 (stereo unspecified),+,3.8,81*,9,0,3
Cc1ccc(N(CC(=O)N2CC(=O)Nc3ccccc32)S(=O)(=O)c2ccc3c(c2)OCCO3)cc1,i,0.23,5,1,3,-2
CCCn1c(N)c(CC)c(=O)[nH]c1=O,i,1.3,9,2,-5,3
O=C(c1cccc(Oc2ccccc2)c1)N1CCN(c2ccccn2)CC1,i,-0.21,27,6,-9,2
CN(C)CCCNC1=CC(=O)CC(c2ccccc2)C1 (stereo unspecified),i,0.41,12,2,18,0
O=C(CSc1nc2ccccc2c(=O)n1CCCN1CCOCC1)Nc1cccc(S(=O)(=O)N2CCCCCC2)c1,i,-0.16,41,5,74*,0
